Test results: ChEMBL document CHEMBL1145150, “Synthesis and biological activity of nitronyl nitroxide containing peptides” (J Med Chem, 2005)
Each block holds one compound with its values, some of them ahead of it. Residues, ends and D or L forms follow the SMILES beside them. *: point of attachment. X1 = CC1(C)N(O)C(c2ccc(OCC(=O)*)cc2)=[N+]([O-])C1(C)C

Tests used:
[1] = tested on: PC-12; assay: Free radical scavenging activity of compound (12.5 uM) evaluated against OH in PC12 cells; type: functional, cell-based; conditions: Rattus norvegicus
Procedure, shortened: (§1)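 PC12 cells were grown in DMEM with 10% heat-inactivated horse serum, 5% FBS and 1.0 mM pyruvate at 37 °C and 5% CO₂. Cells were seeded at 20 000/well on poly-L-lysine and attached 24 h, then pretreated 1 h with 12.5–200 µM compound. Insults were: NO, 2 mM nitroprusside for 2 h, then 14 h in fresh medium; H₂O₂, 1 mM for 1 h; OH, 1 mM H₂O₂/30 µM Fe(II) for 1 h. Survival was read by MTT.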

[2] = tested on: Rattus norvegicus; assay: Thrombolytic activity (10.0 umol/kg) expressed as the reduction of thrombus mass determined in male wistar rats; type: functional
Procedure, shortened: (§2)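 Male Wistar rats (200–300 g) were anesthetized with pentobarbital sodium (80.0 mg/kg i.p.). A steel helix was left for 15 min in 1.0 mL of carotid blood, then weighed. It was placed in a heparin-filled (50 IU/mL) polyethylene shunt into the left jugular vein. Heparin and then the test agent were injected through the shunt. Blood circulated 90 min, the helix was reweighed, and thrombus mass reduction was recorded (ANOVA).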

[3] = tested on: PC-12; assay: Free radical scavenging activity of compound (12.5 uM) evaluated against hydrogen peroxide in PC12 cells; type: functional, cell-based; conditions: Rattus norvegicus; procedure, shortened: as §1
[4] = species on record: Oryctolagus cuniculus; assay: Fibrinolytic activity (0.8 ug) determined in fibrinogen-agarose mixture coagulated with […] of thrombin; type: functional
Procedure, shortened: (§3)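 Plates were cast from equal volumes of 0.3% rabbit fibrinogen and 0.95% agarose, both in 50 mM sodium barbiturate buffer (pH 7.8), clotted with thrombin (100 IU/mL) and held 30 min at 4 °C. Wells 5 mm across were punched and loaded with 30 µL of saline, urokinase or test agent. Fibrinolysis was expressed as lysis area.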

[5] = species on record: Oryctolagus cuniculus; assay: Effect (0.8 ug) on euglobulin clot lysis time determined using rabbit euglobulin; type: functional
Procedure, shortened: (§4)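 Rabbit plasma was diluted 1:20 in distilled water and precipitated at pH 5.7 with 0.25% acetic acid for 30 min at 4 °C. It was spun at 2000g for 15 min, and the euglobulin pellet was resuspended to the original plasma volume in 50 mM sodium barbiturate buffer (pH 7.8; 1.66 mM CaCl₂, 0.68 mM MgCl₂, 93.96 mM NaCl). Saline, urokinase or test agent was added to the clots, and time to clot lysis was read in a microplate.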

[6] = species on record: Rattus norvegicus; assay: Concentration of compound (1 uM) required to inhibit acetylcholine-induced vasorelaxation of rat aortic strip relative to control; type: functional, Aorta
[7] = tested on: PC-12; assay: Free radical scavenging activity of compound (12.5 uM) evaluated against nitric oxide in PC12 cells; type: functional, cell-based; conditions: Rattus norvegicus; procedure, shortened: as §1
[8] = species on record: Rattus norvegicus; assay: Concentration of compound (1 umol/L) required to inhibit acetylcholine-induced vasorelaxation of rat aortic strip relative to control; type: functional, Aorta
[9] = species on record: Oryctolagus cuniculus; assay: Fibrinolytic activity (1.4 ug) determined in fibrinogen-agarose mixture coagulated with […] of thrombin; type: functional; procedure, shortened: as §3
[10] = species on record: Oryctolagus cuniculus; assay: Effect (1.4 ug) on euglobulin clot lysis time determined using rabbit euglobulin; type: functional; procedure, shortened: as §4
[11] = species on record: Oryctolagus cuniculus; assay: Fibrinolytic activity (1.3 ug) determined in fibrinogen-agarose mixture coagulated with […] of thrombin; type: functional; procedure, shortened: as §3
[12] = species on record: Oryctolagus cuniculus; assay: Effect (1.3 ug) on euglobulin clot lysis time determined using rabbit euglobulin; type: functional; procedure, shortened: as §4
[13] = species on record: Oryctolagus cuniculus; assay: Fibrinolytic activity (1.5 ug) determined in fibrinogen-agarose mixture coagulated with […] of thrombin; type: functional; procedure, shortened: as §3
[14] = species on record: Oryctolagus cuniculus; assay: Effect (1.5 ug) on euglobulin clot lysis time determined using rabbit euglobulin; type: functional; procedure, shortened: as §4
[15] = tested on: PC-12; assay: Free radical scavenging activity of compound (25 uM) evaluated against OH in PC12 cells; type: functional, cell-based; conditions: Rattus norvegicus; procedure, shortened: as §1
[16] = tested on: PC-12; assay: Free radical scavenging activity of compound (25 uM) evaluated against hydrogen peroxide in PC12 cells; type: functional, cell-based; conditions: Rattus norvegicus; procedure, shortened: as §1
[17] = species on record: Oryctolagus cuniculus; assay: Effect (0.6 ug) on euglobulin clot lysis time determined using rabbit euglobulin; type: functional; procedure, shortened: as §4
[18] = species on record: Oryctolagus cuniculus; assay: Fibrinolytic activity (0.2 ug) determined in fibrinogen-agarose mixture coagulated with […] of thrombin; type: functional; procedure, shortened: as §3
[19] = species on record: Oryctolagus cuniculus; assay: Effect (2.2 ug) on euglobulin clot lysis time determined using rabbit euglobulin; type: functional; procedure, shortened: as §4
[20] = tested on: Rattus norvegicus; assay: Thrombolytic activity (5.0 umol/kg) expressed as the reduction of thrombus mass determined in male wistar rats; type: functional; procedure, shortened: as §2
[21] = tested on: PC-12; assay: Free radical scavenging activity of compound (25 uM) evaluated against […] in PC12 cells; type: functional, cell-based; conditions: Rattus norvegicus
[22] = species on record: Rattus norvegicus; assay: Concentration of compound (0.1 umol/L) required to inhibit acetylcholine-induced vasorelaxation of rat aortic strip relative to control; type: functional, Aorta
[23] = species on record: Oryctolagus cuniculus; assay: Fibrinolytic activity (0.4 ug) determined in fibrinogen-agarose mixture coagulated with […] of thrombin; type: functional; procedure, shortened: as §3
[24] = species on record: Rattus norvegicus; assay: Concentration of compound (0.01 umol/L) required to inhibit acetylcholine-induced vasorelaxation of rat aortic strip relative to control; type: functional, Aorta
[25] = species on record: Oryctolagus cuniculus; assay: Effect (1.1 ug) on euglobulin clot lysis time determined using rabbit euglobulin; type: functional; procedure, shortened: as §4
[26] = tested on: Rattus norvegicus; assay: Thrombolytic activity (15.0 umol/kg) expressed as the reduction of thrombus mass determined in male wistar rats; type: functional; procedure, shortened: as §2
[27] = tested on: PC-12; assay: Free radical scavenging activity of compound (50 uM) evaluated against hydrogen peroxide in PC12 cells; type: functional, cell-based; conditions: Rattus norvegicus; procedure, shortened: as §1
[28] = species on record: Oryctolagus cuniculus; assay: Effect (2.1 ug) on euglobulin clot lysis time determined using rabbit euglobulin; type: functional; procedure, shortened: as §4
[29] = tested on: PC-12; assay: Free radical scavenging activity of compound (50 uM) evaluated against […] in PC12 cells; type: functional, cell-based; conditions: Rattus norvegicus
[30] = tested on: PC-12; assay: Free radical scavenging activity of compound (50 uM) evaluated against OH in PC12 cells; type: functional, cell-based; conditions: Rattus norvegicus; procedure, shortened: as §1
[31] = species on record: Oryctolagus cuniculus; assay: Fibrinolytic activity (0.7 ug) determined in fibrinogen-agarose mixture coagulated with […] of thrombin; type: functional; procedure, shortened: as §3
[32] = species on record: Oryctolagus cuniculus; assay: Effect (2.3 ug) on euglobulin clot lysis time determined using rabbit euglobulin; type: functional; procedure, shortened: as §4
[33] = tested on: PC-12; assay: Free radical scavenging activity of compound (200 uM) evaluated against hydrogen peroxide in PC12 cells; type: functional, cell-based; conditions: Rattus norvegicus; procedure, shortened: as §1
[34] = tested on: Rattus norvegicus; assay: Thrombolytic activity (1 umol/kg) expressed as the reduction of thrombus mass determined in male wistar rats; type: functional; procedure, shortened: as §2
[35] = tested on: Rattus norvegicus; assay: Thrombolytic activity (10 umol/kg) expressed as the reduction of thrombus mass determined in male wistar rats; type: functional; procedure, shortened: as §2
[36] = tested on: Rattus norvegicus; assay: Thrombolytic activity (5 umol/kg) expressed as the reduction of thrombus mass determined in male wistar rats; type: functional; procedure, shortened: as §2
[37] = tested on: PC-12; assay: Free radical scavenging activity of compound (200 uM) evaluated against […] in PC12 cells; type: functional, cell-based; conditions: Rattus norvegicus
[38] = tested on: PC-12; assay: Free radical scavenging activity of compound (200 uM) evaluated against OH in PC12 cells; type: functional, cell-based; conditions: Rattus norvegicus; procedure, shortened: as §1
[39] = tested on: Rattus norvegicus; assay: Thrombolytic activity (20 000 IU/kg) expressed as the reduction of thrombus mass determined in male wistar rats; type: functional, organism-based; procedure, shortened: as §2
[40] = species on record: Oryctolagus cuniculus; assay: Effect (5 IU) on euglobulin clot lysis time determined using rabbit euglobulin; type: functional; procedure, shortened: as §4
[41] = species on record: Oryctolagus cuniculus; assay: Fibrinolytic activity (5 IU)) determined in fibrinogen-agarose mixture coagulated with […] of thrombin; type: functional; procedure, shortened: as §3

Compound: C[C@H](N)C(=O)N[C@@H](CCCN=C(N)N)C(=O)N1CCC[C@H]1C(=O)N[C@@H](C)C(=O)N[C@@H](CCCCN)C(=O)O (H-ARPAK-OH)
Inhibition [8]: 9.5% | Reduction [2]: 18.54 mg | Lysis area [9]: 212.78 mm.mm | ECLT [10]: 96.38 min

Compound: C[C@H](NC(=O)[C@@H]1CCCN1C(=O)[C@H](CCCN=C(N)N)NC(=O)CN)C(=O)N[C@@H](CCCCN)C(=O)O (H-GRPAK-OH)
Lysis area [11]: 230.54 mm.mm | Inhibition [8]: 9.2% | Reduction [2]: 25.82 mg | ECLT [12]: 91.09 min

Compound: C[C@H](NC(=O)[C@@H]1CCCN1C(=O)[C@H](CCCN=C(N)N)NC(=O)[C@@H](N)CCC(N)=O)C(=O)N[C@@H](CCCCN)C(=O)O (H-QRPAK-OH)
Lysis area [13]: 223.99 mm.mm | Inhibition [8]: 8.9% | Reduction [2]: 21.17 mg | ECLT [14]: 93.01 min

Compound: UROKINASE
Reduction [39]: 25.4 mg | ECLT [40]: 126 min | Lysis area [41]: 224 mm.mm

Second part, led by results:

EC50 [1]: 99.9 µM | EC50 [3]: 30.2 µM | EC50 [7]: 91.2 µM
Compound: CC1(C)N(O)C(c2ccc(OCC(=O)O)cc2)=[N+]([O-])C1(C)C
Reduction [2]: 15.89 mg | Lysis area [4]: 23.96 mm.mm | ECLT [5]: 218.56 min | Inhibition [6]: 99.2%

EC50 [15]: 98.1 µM | EC50 [16]: 28.1 µM | EC50 [21]: 89.1 µM
Compound: C[C@H](NC(=O)COc1ccc(C2=[N+]([O-])C(C)(C)C(C)(C)N2O)cc1)C(=O)N[C@@H](CCCN=C(N)N)C(=O)N1CCC[C@H]1C(=O)N[C@@H](C)C(=O)N[C@@H](CCCCN)C(=O)O (X1-ARPAK-OH)
Inhibition [8]: 92.9% | Reduction [2]: 19.91 mg | ECLT [17]: 145.61 min | Lysis area [18]: 172.33 mm.mm | ECLT [19]: 104.12 min | Reduction [20]: 16.27 mg | Inhibition [22]: 78.6% | Lysis area [23]: 194.54 mm.mm | Inhibition [24]: 66.8% | Lysis area [4]: 215.23 mm.mm | ECLT [25]: 123.32 min | Reduction [26]: 26.88 mg

EC50 [27]: 25.4 µM | EC50 [29]: 92.3 µM | EC50 [30]: 95.4 µM
Compound: C[C@H](NC(=O)[C@@H]1CCCN1C(=O)[C@H](CCCN=C(N)N)NC(=O)CNC(=O)COc1ccc(C2=[N+]([O-])C(C)(C)C(C)(C)N2O)cc1)C(=O)N[C@@H](CCCCN)C(=O)O (X1-GRPAK-OH)
ECLT [28]: 105.01 min | Inhibition [8]: 96% | Reduction [2]: 19.7 mg | ECLT [17]: 147.22 min | Lysis area [18]: 175.04 mm.mm | Reduction [20]: 16.34 mg | Inhibition [22]: 80.9% | Lysis area [23]: 196.87 mm.mm | Inhibition [24]: 69.3% | ECLT [25]: 126.51 min | Reduction [26]: 26.64 mg | Lysis area [31]: 217.35 mm.mm

EC50 [33]: 74.6 µM | EC50 [37]: 91.8 µM | EC50 [38]: 94.2 µM
Compound: C[C@H](NC(=O)[C@@H]1CCCN1C(=O)[C@H](CCCN=C(N)N)NC(=O)[C@H](CCC(N)=O)NC(=O)COc1ccc(C2=[N+]([O-])C(C)(C)C(C)(C)N2O)cc1)C(=O)N[C@@H](CCCCN)C(=O)O (X1-QRPAK-OH)
ECLT [32]: 100.09 min | Inhibition [8]: 95.6% | ECLT [17]: 136 min | Reduction [34]: 16.4 mg | Lysis area [18]: 195.38 mm.mm | Reduction [35]: 28.85 mg | Reduction [36]: 20.43 mg | Inhibition [22]: 80.1% | Lysis area [23]: 215.12 mm.mm | Inhibition [24]: 68.3% | Lysis area [4]: 230.15 mm.mm | ECLT [25]: 117.96 min
